The text below walks through data of ChEMBL document CHEMBL1649147, “Antistaphylococcal activity of dihydrophthalazine antifolates, a family of novel antibacterial drugs” (2009).

Usually MIC stands for the lowest concentration found to suppress growth. The low end stands for a more susceptible organism, the high end for a less susceptible organism. By MIC50 is commonly meant the lowest concentration that inhibits either 50% of growth or 50% of the strains tested, depending on the study. A lower MIC50 goes with greater potency. As a reminder, the MIC90 is the lowest concentration that inhibits either 90% of growth or 90% of the strains tested, depending on the study. Higher therefore signals weaker potency.

Molecules are shown by their SMILES. Values after ≈ are worked out from the molar mass of the structure shown. Bounds are passed on as bounds.

The first assay deals with Staphylococcus aureus. The experiment in a line: Antibacterial activity against methicillin-susceptible Staphylococcus aureus ATCC 29213 after 50 passages by agar dilution method. Format: functional. Conditions: ATCC29213. In outline: (§1)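 Daily serial passage for up to 50 days at 35°C for 24 h in 1 ml MHB. […] Each transfer used 10 µl from the tube nearest the MIC (1–2 dilutions below) with the same turbidity as the drug-free control. […] MICs were measured by agar dilution, with changes given as log2 steps.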
For orientation: Agar dilution tests growth on a series of plates holding different concentrations.
The molecule `COc1ncc(C2c3ccccc3C=NN2C(=O)/C=C/c2cc(Cc3cnc(N)nc3N)cc(OC)c2OC)cn1` (configuration not stated) had an MIC of 8 µg/mL (≈ 14.5 µM).

The subject of another assay is Staphylococcus aureus. Put plainly: Antibacterial activity against methicillin-susceptible, vancomycin-intermediate Staphylococcus aureus 505 by broth macrodilution method. Format: functional.
Conditions: not given
In turn, `COc1ncc(C2c3ccccc3C=NN2C(=O)/C=C/c2cc(Cc3cnc(N)nc3N)cc(OC)c2OC)cn1` (configuration not stated) displayed an MIC of 0.016 µg/mL (≈ 0.029 µM).

The subject of another assay is Staphylococcus epidermidis. The experiment in a line: Antibacterial activity against coagulase-negative Staphylococcus epidermidis 051 after 10 passages in MBH without antibiotic by agar dilution method. Format: functional.
Conditions: not given
In outline:
(§2)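 After drug-selective serial passage, selected clones were passaged 10 times in antibiotic-free MHB. MICs were then redetermined, and the change is expressed as log2 dilution steps.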
Molecule `COc1ncc(C2c3ccccc3C=NN2C(=O)/C=C/c2cc(Cc3cnc(N)nc3N)cc(OC)c2OC)cn1` (configuration not stated) displayed an MIC of 16 µg/mL (≈ 29 µM).

The next assay has as its system Staphylococcus aureus. Put plainly: Antibacterial activity against methicillin-resistant Staphylococcus aureus by agar dilution method.
Conditions: not given
Format: functional. In outline: (§3)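 Agar dilution on Mueller-Hinton agar per CLSI guidelines. S. aureus ATCC 29213 and E. faecalis ATCC 29212 were run with each set, and test MICs were accepted only when the control strains fell within acceptable ranges.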
`COc1ncc(C2c3ccccc3C=NN2C(=O)/C=C/c2cc(Cc3cnc(N)nc3N)cc(OC)c2OC)cn1` (configuration not stated) yielded an MIC50 of 0.03 µg/mL (≈ 0.0543 µM) and an MIC90 of 0.25 µg/mL (≈ 0.452 µM).

The subject of another assay is Staphylococcus epidermidis. Put plainly: Antibacterial activity against methicillin-susceptible coagulase-negative Staphylococcus epidermidis 057 by broth macrodilution method. Format: functional.
Conditions: not given
`COc1ncc(C2c3ccccc3C=NN2C(=O)/C=C/c2cc(Cc3cnc(N)nc3N)cc(OC)c2OC)cn1` (configuration not stated) displayed a minimal inhibitory concentration (MIC) of 8 µg/mL (≈ 14.5 µM).

The next assay has as its system Staphylococcus aureus. The experiment in a line: Antibacterial activity against methicillin-susceptible, vancomycin-intermediate Staphylococcus aureus 505 after 50 passages by agar dilution method. Type of assay: functional.
Conditions: not given
In a few lines: as §1
Molecule `COc1ncc(C2c3ccccc3C=NN2C(=O)/C=C/c2cc(Cc3cnc(N)nc3N)cc(OC)c2OC)cn1` (configuration not stated) showed an MIC of 1 µg/mL (≈ 1.81 µM).

In another assay the test system is Staphylococcus epidermidis. The experiment in a line: Antibacterial activity against coagulase-negative Staphylococcus epidermidis 057 by agar dilution method.
Conditions: not given
Type of assay: functional. In outline:
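Agar dilution MIC determined on Mueller-Hinton agar following CLSI guidelines. S. aureus ATCC 29213 and Enterococcus faecalis ATCC 29212 were run as quality controls with each set, and test MICs were accepted only when the control MICs fell within acceptable ranges. Test organism was a coagulase-negative S. epidermidis strain.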
`COc1ncc(C2c3ccccc3C=NN2C(=O)/C=C/c2cc(Cc3cnc(N)nc3N)cc(OC)c2OC)cn1` (configuration not stated): the MIC stood at 8 µg/mL (≈ 14.5 µM).

In a further assay the test system is Staphylococcus epidermidis. Put plainly: Antibacterial activity against coagulase-negative Staphylococcus epidermidis 057 after 10 passages in MBH without antibiotic by agar dilution method. Type of assay: functional.
Conditions: not given
In a few lines:
as §2
`COc1ncc(C2c3ccccc3C=NN2C(=O)/C=C/c2cc(Cc3cnc(N)nc3N)cc(OC)c2OC)cn1` (configuration not stated) registered an MIC of 128 µg/mL (≈ 232 µM).

The subject of the next assay is Staphylococcus aureus. Put plainly: Antibacterial activity against methicillin-resistant Staphylococcus aureus 145 by broth macrodilution method. Type of assay: functional.
Conditions: not given
`COc1ncc(C2c3ccccc3C=NN2C(=O)/C=C/c2cc(Cc3cnc(N)nc3N)cc(OC)c2OC)cn1` (configuration not stated) gave a minimal inhibitory concentration (MIC) of 0.25 µg/mL (≈ 0.452 µM).

The next assay relates to Staphylococcus epidermidis. The experiment in a line: Antibacterial activity against coagulase-negative Staphylococcus epidermidis 057 assessed as change in MIC by agar dilution method after serial passages in the absence of antibiotic relative to control. Format: functional.
Conditions: not given
In outline:
as §2
Consider `COc1ncc(C2c3ccccc3C=NN2C(=O)/C=C/c2cc(Cc3cnc(N)nc3N)cc(OC)c2OC)cn1` (configuration not stated), for which the “fold change (FC)” value was 0.

The next assay has as its system Staphylococcus aureus. The experiment in a line: Antibacterial activity against methicillin-resistant Staphylococcus aureus ATCC 43300 by broth macrodilution method. Conditions: ATCC43300. Format: functional.
In the case of `COc1ncc(C2c3ccccc3C=NN2C(=O)/C=C/c2cc(Cc3cnc(N)nc3N)cc(OC)c2OC)cn1` (configuration not stated), the MIC was 0.03 µg/mL (≈ 0.0543 µM).

The subject of another assay is Staphylococcus aureus. Put plainly: Antibacterial activity against Tmp-susceptible coagulase-negative Staphylococcus aureus by agar dilution method.
Conditions: not given
Format: functional. In outline:
(§4)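 MICs by agar dilution on Mueller-Hinton agar following CLSI guidelines. S. aureus ATCC 29213 and E. faecalis ATCC 29212 were run as quality controls with each set, and test-strain MICs were kept only if control MICs fell within acceptable ranges.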
On to `COc1ncc(C2c3ccccc3C=NN2C(=O)/C=C/c2cc(Cc3cnc(N)nc3N)cc(OC)c2OC)cn1` (configuration not stated), for which the MIC was no more than 0.008 µg/mL.

Another assay concerns Staphylococcus epidermidis. The experiment in a line: Antibacterial activity against coagulase-negative Staphylococcus epidermidis 051 by agar dilution method.
Conditions: not given
Format: functional. In outline: as §4
In the case of `COc1ncc(C2c3ccccc3C=NN2C(=O)/C=C/c2cc(Cc3cnc(N)nc3N)cc(OC)c2OC)cn1` (configuration not stated), it took 0.25 µg/mL (≈ 0.452 µM) to inhibit growth (MIC).

The next assay relates to Staphylococcus aureus. The experiment in a line: Antibacterial activity against methicillin-resistant Staphylococcus aureus ATCC 43300 after 50 passages by agar dilution method. Type of assay: functional. Particulars: ATCC43300. In outline:
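Serial passage under drug. Inoculum was ~1 × 10^6 CFU/ml from overnight MHA growth, in 1 ml MHB at 35°C for 24 h. Drug ranged from 4 log2 steps above to 3 log2 steps below the MIC. […] MIC change is given as log2 steps.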
Take `COc1ncc(C2c3ccccc3C=NN2C(=O)/C=C/c2cc(Cc3cnc(N)nc3N)cc(OC)c2OC)cn1` (configuration not stated): the minimal inhibitory concentration (MIC) was determined as 4 µg/mL (≈ 7.24 µM).

The subject of a further assay is Staphylococcus aureus. Put plainly: Antibacterial activity against methicillin-resistant and vancomycin-resistant Staphylococcus aureus VRS1 by agar dilution method. Type of assay: functional.
Conditions: not given
In a few lines: as §3
Molecule `COc1ncc(C2c3ccccc3C=NN2C(=O)/C=C/c2cc(Cc3cnc(N)nc3N)cc(OC)c2OC)cn1` (configuration not stated) returned an MIC of 0.5 µg/mL (≈ 0.905 µM).

The test system of the next assay is Staphylococcus epidermidis. Put plainly: Antibacterial activity against methicillin-resistant, Linezolid non-susceptible coagulase-negative Staphylococcus epidermidis 345 by agar dilution method. Type of assay: functional.
Conditions: not given
On to `COc1ncc(C2c3ccccc3C=NN2C(=O)/C=C/c2cc(Cc3cnc(N)nc3N)cc(OC)c2OC)cn1` (configuration not stated), for which inhibition of growth (MIC) required 0.125 µg/mL (≈ 0.226 µM).

A further assay deals with coagulase-negative staphylococci. The experiment in a line: Antibacterial activity against methicillin-resistant coagulase-negative staphylococci by agar dilution method.
Conditions: not given
Molecule `COc1ncc(C2c3ccccc3C=NN2C(=O)/C=C/c2cc(Cc3cnc(N)nc3N)cc(OC)c2OC)cn1` (configuration not stated) had an MIC50 of 0.06 µg/mL (≈ 0.109 µM) and an MIC90 of 0.5 µg/mL (≈ 0.905 µM).

A further assay concerns Staphylococcus epidermidis. Put plainly: Antibacterial activity against coagulase-negative Staphylococcus epidermidis 225 after 10 passages in MBH without antibiotic by agar dilution method.
Conditions: not given
Type of assay: functional. In outline:
as §2
In turn, `COc1ncc(C2c3ccccc3C=NN2C(=O)/C=C/c2cc(Cc3cnc(N)nc3N)cc(OC)c2OC)cn1` (configuration not stated) showed an MIC of 8 µg/mL (≈ 14.5 µM).

The next assay has as its system Staphylococcus aureus. Put plainly: Antibacterial activity against Tmp-susceptible Staphylococcus aureus by agar dilution method. Format: functional.
Conditions: not given
In a few lines:
as §4
The molecule `COc1ncc(C2c3ccccc3C=NN2C(=O)/C=C/c2cc(Cc3cnc(N)nc3N)cc(OC)c2OC)cn1` (configuration not stated) returned an MIC50 of 0.03 µg/mL (≈ 0.0543 µM) and an MIC90 of 0.03 µg/mL (≈ 0.0543 µM).
